Results published in ChEMBL document CHEMBL2407075, “Sulphonamido-quinoxalines: search for anticancer agent” (Eur J Med Chem, 2013).

Assays:
Format in all cases: functional
[1] = tested on: PC-3; experiment: Growth inhibition of human PC3 cells assessed as cell growth at 10^-4 M after 48 hrs by sulforhodamine B assay; details: PC-3, 48 h, read-out: Activity
[2] = tested on: A498; experiment: Growth inhibition of human A498 cells assessed as cell growth at 10^-4 M after 48 hrs by sulforhodamine B assay; details: A498, 48 h, read-out: Activity
Method in brief: (§1)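 Five-dose NCI-60 run (0.01, 0.1, 1, 10 and 100 µM, as 10-fold dilutions from a DMSO stock made at 400× the top final level). Cells were grown in RPMI 1640 with 5% FBS and 2 mM glutamine and plated for 24 h. They were then exposed for 48 h at 37 °C and 5% CO2. TCA fixation was followed by SRB staining with A515 read-out. Percent growth was taken relative to time-zero and control plates.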

[3] = tested on: IGROV-1; experiment: Growth inhibition of human IGROV1 cells assessed as cell growth at 10^-4 M after 48 hrs by sulforhodamine B assay; details: IGROV-1, 48 h, read-out: Activity
Method in brief: (§2)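 Five-dose screen at NCI. Cells in RPMI 1640 with 5% FBS and 2 mM L-glutamine, seeded at 5000–40,000 cells/well and grown 24 h at 37 °C, 5% CO2 before dosing, with time-zero plates TCA-fixed. Drug diluted from DMSO stock to 0.01, 0.1, 1, 10 and 100 µM final, 48 h. Cells fixed with cold TCA (10% final), stained with 0.4% SRB and read at 515 nm. Percent growth from Tz, control and test absorbances; GI50, TGI and LC50 from dose-response curves.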

[4] = tested on: NCI-H460; experiment: Growth inhibition of human NCI-H460 cells assessed as cell growth at 10^-4 M after 48 hrs by sulforhodamine B assay; details: NCI-H460, 48 h, read-out: Activity
[5] = tested on: MCF7; experiment: Growth inhibition of human MCF7 cells assessed as cell growth at 10^-5 M after 48 hrs by sulforhodamine B assay; details: MCF7, 48 h, read-out: Activity
[6] = tested on: TK-10; experiment: Growth inhibition of human TK10 cells assessed as cell growth at 10^-5 M after 48 hrs by sulforhodamine B assay; details: TK-10, 48 h, read-out: Activity
[7] = tested on: MOLT-4; experiment: Growth inhibition of human MOLT4 cells assessed as cell growth at 10^-5 M after 48 hrs by sulforhodamine B assay; details: MOLT-4, 48 h, read-out: Activity
[8] = tested on: DU-145; experiment: Growth inhibition of human DU145 cells assessed as cell growth at 10^-6 M after 48 hrs by sulforhodamine B assay; details: DU-145, 48 h, read-out: Activity; method in brief: as §1
[9] = tested on: SK-OV-3; experiment: Growth inhibition of human SKOV3 cells assessed as cell growth at 10^-6 M after 48 hrs by sulforhodamine B assay; details: SK-OV-3, 48 h, read-out: Activity
[10] = tested on: OVCAR-5; experiment: Growth inhibition of human OVCAR5 cells assessed as cell growth at 10^-6 M after 48 hrs by sulforhodamine B assay; details: OVCAR-5, 48 h, read-out: Activity
[11] = tested on: UACC-257; experiment: Growth inhibition of human UACC257 cells assessed as cell growth at 10^-6 M after 48 hrs by sulforhodamine B assay; details: UACC-257, 48 h, read-out: Activity
[12] = tested on: SF-295; experiment: Growth inhibition of human SF295 cells assessed as cell growth at 10^-6 M after 48 hrs by sulforhodamine B assay; details: SF-295, 48 h, read-out: Activity
[13] = tested on: A549; experiment: Growth inhibition of human A549/ATCC cells assessed as cell growth at 10^-6 M after 48 hrs by sulforhodamine B assay; details: A549, 48 h, read-out: Activity; method in brief: as §1
[14] = tested on: SR; experiment: Growth inhibition of human SR cells assessed as cell growth at 10^-6 M after 48 hrs by sulforhodamine B assay; details: read-out: Activity
[15] = tested on: UACC-257; experiment: Growth inhibition of human UACC257 cells assessed as cell growth at 10^-7 M after 48 hrs by sulforhodamine B assay; details: UACC-257, 48 h, read-out: Activity
[16] = tested on: SR; experiment: Growth inhibition of human SR cells assessed as cell growth at 10^-7 M after 48 hrs by sulforhodamine B assay; details: read-out: Activity
[17] = Growth inhibition of human Hs 578T cells assessed as cell growth at 10^-8 M after 48 hrs by sulforhodamine B assay; details: read-out: Activity; method in brief: as §2
[18] = tested on: MCF7; experiment: Growth inhibition of human MCF7 cells assessed as cell growth at 10^-8 M after 48 hrs by sulforhodamine B assay; details: MCF7, 48 h, read-out: Activity
[19] = tested on: PC-3; experiment: Growth inhibition of human PC3 cells assessed as cell growth at 10^-8 M after 48 hrs by sulforhodamine B assay; details: PC-3, 48 h, read-out: Activity
[20] = tested on: RXF 393; experiment: Growth inhibition of human RXF393 cells assessed as cell growth at 10^-8 M after 48 hrs by sulforhodamine B assay; details: RXF 393, 48 h, read-out: Activity
[21] = tested on: MDA-MB-435; experiment: Growth inhibition of human MDA-MB-435 cells assessed as cell growth at 10^-8 M after 48 hrs by sulforhodamine B assay; details: MDA-MB-435, 48 h, read-out: Activity
[22] = tested on: SF-295; experiment: Growth inhibition of human SF295 cells assessed as cell growth at 10^-8 M after 48 hrs by sulforhodamine B assay; details: SF-295, 48 h, read-out: Activity
[23] = tested on: DU-145; experiment: Growth inhibition of human DU145 cells after 48 hrs by sulforhodamine B assay; details: DU-145, 48 h; for CC50: read-out: LC50 (the source's name)
Method in brief: (§3)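 Adherent cells in RPMI 1640 with 5% FBS and 2 mM L-glutamine were plated at 5000–40,000 cells/well and grown 24 h. Five concentrations (0.01–100 µM, DMSO stock) were added for 48 h at 37 °C. Cells were fixed with cold TCA (10% final) and stained with SRB, read at 515 nm. GI50 came from log concentration–growth curves against time-zero and control plates.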

[24] = tested on: SN12C; experiment: Growth inhibition of human SN12C cells after 48 hrs by sulforhodamine B assay; details: for CC50: read-out: LC50 (the source's name); method in brief: as §3
[25] = tested on: CAKI-1; experiment: Growth inhibition of human CAKI-1 cells after 48 hrs by sulforhodamine B assay; details: CAKI-1, 48 h, read-out: LC50 (the source's name); method in brief: as §3
[26] = Growth inhibition of human NCI-ADR-RES cells after 48 hrs by sulforhodamine B assay; details: for CC50: read-out: LC50 (the source's name); method in brief: as §3
[27] = tested on: M14; experiment: Growth inhibition of human M14 cells after 48 hrs by sulforhodamine B assay; details: M14, 48 h, read-out: LC50 (the source's name); method in brief: as §3
[28] = tested on: NCI-H23; experiment: Growth inhibition of human NCI-H23 cells after 48 hrs by sulforhodamine B assay; details: NCI-H23, 48 h; for CC50: read-out: LC50 (the source's name)
Method in brief: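 Five-dose NCI 60 screen at 0.01, 0.1, 1, 10 and 100 µM, 48 h exposure after 24 h preincubation, in RPMI 1640 with 5% FBS and 2 mM glutamine. Fixed with TCA (10% final for adherent cells, 16% for suspension cells), stained with SRB, A515 read. Percent growth uses time-zero (Tz), control and treated plates. GI50, TGI and LC50 are read from the dose-response curves.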

[29] = Growth inhibition of human EKVX cells after 48 hrs by sulforhodamine B assay; details: for CC50: read-out: LC50 (the source's name); method in brief: as §3

O=S(=O)(Nc1ccc(Cl)cc1)c1ccc2nc(-c3ccccc3)c(-c3ccccc3)nc2c1
growth at 100 µM [1]: 42%
growth at 100 µM [2]: 61%
growth at 100 µM [3]: 73%
growth at 100 µM [4]: 68%
growth at 10 µM [5]: -16%
growth at 10 µM [6]: 9%
growth at 10 µM [7]: -39%
growth at 1 µM [8]: 93%
growth at 1 µM [9]: 105%
growth at 1 µM [10]: 90%
growth at 1 µM [11]: 84%
growth at 1 µM [12]: 82%
growth at 1 µM [13]: 87%
growth at 1 µM [14]: 81%
growth at 0.1 µM [15]: 99%
growth at 0.1 µM [16]: 88%
growth at 0.01 µM [17]: 84%
growth at 0.01 µM [18]: 95%
growth at 0.01 µM [19]: 90%
growth at 0.01 µM [20]: 97%
growth at 0.01 µM [21]: 97%
growth at 0.01 µM [22]: 92%
TGI [23]: > 100 µM
CC50 [23]: > 100 µM
TGI [24]: > 100 µM
CC50 [24]: > 100 µM
CC50 [25]: > 100 µM
TGI [26]: > 100 µM
CC50 [26]: > 100 µM
CC50 [27]: > 100 µM
TGI [28]: > 100 µM
CC50 [28]: > 100 µM
CC50 [29]: > 100 µM

O=S(=O)(Nc1ccccn1)c1ccc2nc(-c3ccccc3)c(-c3ccccc3)nc2c1
growth at 100 µM [1]: 23%
growth at 100 µM [2]: 49%
growth at 100 µM [3]: 63%
growth at 100 µM [4]: 65%
growth at 10 µM [5]: -22%
growth at 10 µM [6]: 4%
growth at 10 µM [7]: -29%
growth at 1 µM [8]: 95%
growth at 1 µM [9]: 98%
growth at 1 µM [10]: 104%
growth at 1 µM [11]: 81%
growth at 1 µM [12]: 90%
growth at 1 µM [13]: 96%
growth at 1 µM [14]: 66%
growth at 0.1 µM [15]: 103%
growth at 0.1 µM [16]: 89%
growth at 0.01 µM [17]: 93%
growth at 0.01 µM [18]: 95%
growth at 0.01 µM [19]: 97%
growth at 0.01 µM [20]: 105%
growth at 0.01 µM [21]: 99%
growth at 0.01 µM [22]: 86%
TGI [23]: > 100 µM
CC50 [23]: > 100 µM
TGI [24]: > 100 µM
CC50 [24]: > 100 µM
CC50 [25]: > 100 µM
CC50 [26]: > 100 µM
CC50 [27]: > 100 µM
GI50 [28]: 2.45 µM
TGI [28]: > 100 µM
CC50 [28]: > 100 µM
GI50 [29]: 2.69 µM
TGI [29]: > 100 µM
CC50 [29]: > 100 µM
